Experimental data reported in article PMC3229621 (Biochemical pharmacology, 2011).

What was measured:
CYP26A1 [1] = biological target: T1, CYP26A1 (Homo sapiens, UniProt O43174); experiment: Depletion of 4-OH-RA, 18-OH-RA and 4-oxo-RA by recombinant CYP26A1; assay type: in vitro ADME; details: for kdep (depletion rate constant): CYP26A1, 200 nM initial substrate, mono-exponential decay; for fold efficiency of CYP26A1 over CYP26B1 in depleting substrate: CYP26A1 vs CYP26B1
T1 sequence (O43174 1-497): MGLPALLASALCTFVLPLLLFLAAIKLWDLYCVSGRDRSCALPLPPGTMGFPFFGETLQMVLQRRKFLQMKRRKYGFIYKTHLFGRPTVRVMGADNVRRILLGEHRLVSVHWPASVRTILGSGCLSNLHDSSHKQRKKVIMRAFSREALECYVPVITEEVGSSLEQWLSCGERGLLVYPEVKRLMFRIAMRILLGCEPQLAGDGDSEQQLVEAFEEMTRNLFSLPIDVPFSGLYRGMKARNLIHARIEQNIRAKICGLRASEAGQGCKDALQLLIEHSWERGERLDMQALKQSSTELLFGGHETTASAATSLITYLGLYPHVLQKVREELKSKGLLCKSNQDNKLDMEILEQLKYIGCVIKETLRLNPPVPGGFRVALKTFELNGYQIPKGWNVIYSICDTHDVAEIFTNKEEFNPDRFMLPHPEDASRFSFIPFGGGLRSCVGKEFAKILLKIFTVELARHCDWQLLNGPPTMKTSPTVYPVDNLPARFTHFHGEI

CYP26B1 [2] = biological target: T2, CYP26B1 (Homo sapiens, UniProt Q9NR63); experiment: Depletion of 4-OH-RA, 18-OH-RA and 4-oxo-RA by recombinant CYP26B1; assay type: in vitro ADME; details: 200 nM initial substrate, mono-exponential decay
T2 sequence (Q9NR63 1-512): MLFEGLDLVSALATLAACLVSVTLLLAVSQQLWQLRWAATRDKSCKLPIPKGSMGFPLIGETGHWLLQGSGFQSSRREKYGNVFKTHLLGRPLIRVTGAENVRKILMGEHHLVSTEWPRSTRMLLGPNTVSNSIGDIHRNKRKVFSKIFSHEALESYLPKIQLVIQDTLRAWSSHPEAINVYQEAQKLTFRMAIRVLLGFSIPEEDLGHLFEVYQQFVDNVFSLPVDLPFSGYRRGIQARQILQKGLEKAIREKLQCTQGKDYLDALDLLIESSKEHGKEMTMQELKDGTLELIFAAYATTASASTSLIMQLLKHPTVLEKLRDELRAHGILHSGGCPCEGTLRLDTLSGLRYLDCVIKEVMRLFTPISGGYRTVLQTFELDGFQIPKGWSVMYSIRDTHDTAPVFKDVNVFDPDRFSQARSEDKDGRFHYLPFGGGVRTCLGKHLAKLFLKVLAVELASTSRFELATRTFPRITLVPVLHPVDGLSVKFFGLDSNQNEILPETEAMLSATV

purified CYP26B1 = biological target: T3, purified CYP26B1 (Homo sapiens, UniProt Q9NR63); experiment: Ligand-induced binding spectra with purified CYP26B1
T3 sequence (Q9NR63 1-512): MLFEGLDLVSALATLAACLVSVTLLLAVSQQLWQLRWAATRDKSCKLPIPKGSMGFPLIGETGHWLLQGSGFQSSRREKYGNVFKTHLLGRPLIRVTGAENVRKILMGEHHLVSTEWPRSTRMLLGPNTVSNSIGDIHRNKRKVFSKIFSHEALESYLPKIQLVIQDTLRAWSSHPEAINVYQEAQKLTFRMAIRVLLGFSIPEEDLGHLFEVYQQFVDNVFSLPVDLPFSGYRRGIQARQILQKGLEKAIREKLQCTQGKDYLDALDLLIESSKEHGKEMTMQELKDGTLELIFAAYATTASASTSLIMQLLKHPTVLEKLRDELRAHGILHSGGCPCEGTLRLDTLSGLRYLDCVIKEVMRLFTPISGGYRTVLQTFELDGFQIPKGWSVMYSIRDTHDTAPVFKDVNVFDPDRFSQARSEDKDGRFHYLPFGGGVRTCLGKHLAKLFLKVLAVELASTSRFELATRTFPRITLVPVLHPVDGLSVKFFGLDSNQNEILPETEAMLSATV
Method in brief: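 Human CYP26B1 expressed in Sf9 insect cells, solubilized with NP40 and cholate, and purified on a Talon cobalt affinity column. Active P450 was quantified by CO difference spectrum. Enzyme at 235 pmol/mL in 100 mM KPi (pH 7.4) with 20% glycerol; absolute spectrum recorded first. Test ligand was added to test and reference cuvettes in 12.5 nM steps until saturation and maximal absorbance change.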

CYP3As and CYP2C8 = details: by CYP3As and CYP2C8; cited from earlier work
CYP26A1 [3] = biological target: T1, CYP26A1; experiment: Kinetics of 4-OH-RA and 18-OH-RA formation from atRA by recombinant CYP26A1
CYP26B1 [4] = biological target: T2, CYP26B1; experiment: Kinetics of 4-OH-RA and 18-OH-RA formation from atRA by recombinant CYP26B1; details: substrate atRA
[5] = substrate: CC1=C(/C=C/C(C)=C/C=C/C(C)=C/C(=O)O)C(C)(C)CCC1; experiment: cells, lysate or membranes named; details: other: substrate atRA, 37.0 °C

CC1=C(/C=C/C(C)=C/C=C/C(C)=C/C(=O)O)C(C)(C)CCC1O (centres unmarked) [4-OH-RA]
kdep (depletion rate constant) (CYP26A1 [1]): 0.10 ± 0.01 min⁻¹ | fold efficiency of CYP26A1 over CYP26B1 in depleting substrate (CYP26A1 [1]): 2–4 fold | kdep (depletion rate constant) (CYP26B1 [2]): 0.03 ± 0.01 min⁻¹

CC1=C(/C=C/C(C)=C/C=C/C(C)=C/C(=O)O)C(C)(C)CCC1=O [4-oxo-RA]
kdep (depletion rate constant) (CYP26A1 [1]): 0.05 ± 0.01 min⁻¹ | fold efficiency of CYP26A1 over CYP26B1 in depleting substrate (CYP26A1 [1]): 2–4 fold | kdep (depletion rate constant) (CYP26B1 [2]): 0.02 ± 0.00 min⁻¹

CC(/C=C/C1=C(CO)CCCC1(C)C)=C\C=C\C(C)=C\C(=O)O [18-OH-RA, 18-hydroxyretinoic acid]
kdep (depletion rate constant) (CYP26A1 [1]): 0.12 ± 0.01 min⁻¹ | fold efficiency of CYP26A1 over CYP26B1 in depleting substrate (CYP26A1 [1]): 2–4 fold | kdep (depletion rate constant) (CYP26B1 [2]): 0.03 ± 0.01 min⁻¹

CC1=C(/C=C/C(C)=C/C=C/C(C)=C/C(=O)O)C(C)(C)CCC1 [atRA, All-trans-retinoic acid]
binding of atRA with CYP26B1 (magnitude of difference spectrum) (purified CYP26B1; atRA concentration dependent): tight binding | ligand-induced difference spectrum type (purified CYP26B1; purified CYP26B1 235 pmol/mL, atRA 10 nM to 500 nM, low-to-high spin shift of heme iron): type I difference spectrum | Vmax for atRA hydroxylation (CYP3As and CYP2C8): 2–5 pmol/min/pmol P450 | intrinsic clearance of atRA metabolism (CYP3As and CYP2C8): 0.2–0.4 µL/min/pmol P450 | fold efficiency of CYP26A1 over CYP26B1 in overall depletion of atRA (CYP26A1 [3]; formation of multiple primary metabolites (4-OH-RA, 18-OH-RA and 16-OH-RA)): approximately 20 fold | Km for CYP26A1 relative to CYP26B1 (CYP26A1 [3]; substrate atRA): two-fold higher | Clint, 4-OH RA formation (CYP26A1 [3]; substrate atRA, CYP26A1): 190 µL/min/pmol P450 | Clint, 18-OH RA formation (CYP26A1 [3]; substrate atRA, CYP26A1): 102 µL/min/pmol P450 | Vmax, 4-OH RA formation (CYP26A1 [3]; substrate atRA, CYP26A1): 9.5 ± 2.2 pmol/min/pmol P450 | Vmax, 18-OH RA formation (CYP26A1 [3]; substrate atRA, CYP26A1): 5.0 ± 0.5 pmol/min/pmol P450 | lower Vmax for 18-OH-RA formation compared to 4-OH-RA formation (CYP26A1 [3]; substrate atRA, CYP26A1): 45% | 18-OH-RA formation by CYP26B1 (CYP26B1 [4]): could be detected but the formation was insufficient to determine kinetic constants | Vmax of CYP26B1 mediated 4-OH-RA formation relative to CYP26A1 (CYP26B1 [4]): 10% | fold higher intrinsic clearance by CYP26B1 than by CYP3A4 and CYP2C8 (CYP26B1 [4]): approximately 100 fold | Clint, 4-OH RA formation (CYP26B1 [4]; CYP26B1): 43 µL/min/pmol P450 | Vmax, 4-OH RA formation (CYP26B1 [4]; CYP26B1): 0.81 ± 0.2 pmol/min/pmol P450

B1: CYP26B1 (Homo sapiens) (protein)
chain: MLFEGLDLVSALATLAACLVSVTLLLAVSQQLWQLRWAATRDKSCKLPIPKGSMGFPLIGETGHWLLQGSGFQSSRREKYGNVFKTHLLGRPLIRVTGAENVRKILMGEHHLVSTEWPRSTRMLLGPNTVSNSIGDIHRNKRKVFSKIFSHEALESYLPKIQLVIQDTLRAWSSHPEAINVYQEAQKLTFRMAIRVLLGFSIPEEDLGHLFEVYQQFVDNVFSLPVDLPFSGYRRGIQARQILQKGLEKAIREKLQCTQGKDYLDALDLLIESSKEHGKEMTMQELKDGTLELIFAAYATTASASTSLIMQLLKHPTVLEKLRDELRAHGILHSGGCPCEGTLRLDTLSGLRYLDCVIKEVMRLFTPISGGYRTVLQTFELDGFQIPKGWSVMYSIRDTHDTAPVFKDVNVFDPDRFSQARSEDKDGRFHYLPFGGGVRTCLGKHLAKLFLKVLAVELASTSRFELATRTFPRITLVPVLHPVDGLSVKFFGLDSNQNEILPETEAMLSATV
kcat ([5]; CYP26B1): 0.8 pmol/min/pmol P450 | kcat ([5]; CYP26B1, abstract): 0.8 pmol/min/pmol

B2: CYP26A1 (Homo sapiens) (protein)
chain: MGLPALLASALCTFVLPLLLFLAAIKLWDLYCVSGRDRSCALPLPPGTMGFPFFGETLQMVLQRRKFLQMKRRKYGFIYKTHLFGRPTVRVMGADNVRRILLGEHRLVSVHWPASVRTILGSGCLSNLHDSSHKQRKKVIMRAFSREALECYVPVITEEVGSSLEQWLSCGERGLLVYPEVKRLMFRIAMRILLGCEPQLAGDGDSEQQLVEAFEEMTRNLFSLPIDVPFSGLYRGMKARNLIHARIEQNIRAKICGLRASEAGQGCKDALQLLIEHSWERGERLDMQALKQSSTELLFGGHETTASAATSLITYLGLYPHVLQKVREELKSKGLLCKSNQDNKLDMEILEQLKYIGCVIKETLRLNPPVPGGFRVALKTFELNGYQIPKGWNVIYSICDTHDVAEIFTNKEEFNPDRFMLPHPEDASRFSFIPFGGGLRSCVGKEFAKILLKIFTVELARHCDWQLLNGPPTMKTSPTVYPVDNLPARFTHFHGEI
kcat ([5]; CYP26A1): 10 pmol/min/pmol P450 | kcat ([5]; CYP26A1, abstract): 10 pmol/min/pmol
